Assay outcomes as filed in PubChem BioAssay.
HKDC1 act = increases human hexokinase HKDC1 activity; AID 493187; Q2TB90; recombinant HKDC1, G6PDH/diaphorase resazurin fluorescence; active compounds read low; activity change, negative = activation, % at 20 µM; actives 0.056% (n = 340,000);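 active = activation of 40% or more at 20 µM, a change of -40% or lower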
Target sequence (Q2TB90 whole entry, looked up): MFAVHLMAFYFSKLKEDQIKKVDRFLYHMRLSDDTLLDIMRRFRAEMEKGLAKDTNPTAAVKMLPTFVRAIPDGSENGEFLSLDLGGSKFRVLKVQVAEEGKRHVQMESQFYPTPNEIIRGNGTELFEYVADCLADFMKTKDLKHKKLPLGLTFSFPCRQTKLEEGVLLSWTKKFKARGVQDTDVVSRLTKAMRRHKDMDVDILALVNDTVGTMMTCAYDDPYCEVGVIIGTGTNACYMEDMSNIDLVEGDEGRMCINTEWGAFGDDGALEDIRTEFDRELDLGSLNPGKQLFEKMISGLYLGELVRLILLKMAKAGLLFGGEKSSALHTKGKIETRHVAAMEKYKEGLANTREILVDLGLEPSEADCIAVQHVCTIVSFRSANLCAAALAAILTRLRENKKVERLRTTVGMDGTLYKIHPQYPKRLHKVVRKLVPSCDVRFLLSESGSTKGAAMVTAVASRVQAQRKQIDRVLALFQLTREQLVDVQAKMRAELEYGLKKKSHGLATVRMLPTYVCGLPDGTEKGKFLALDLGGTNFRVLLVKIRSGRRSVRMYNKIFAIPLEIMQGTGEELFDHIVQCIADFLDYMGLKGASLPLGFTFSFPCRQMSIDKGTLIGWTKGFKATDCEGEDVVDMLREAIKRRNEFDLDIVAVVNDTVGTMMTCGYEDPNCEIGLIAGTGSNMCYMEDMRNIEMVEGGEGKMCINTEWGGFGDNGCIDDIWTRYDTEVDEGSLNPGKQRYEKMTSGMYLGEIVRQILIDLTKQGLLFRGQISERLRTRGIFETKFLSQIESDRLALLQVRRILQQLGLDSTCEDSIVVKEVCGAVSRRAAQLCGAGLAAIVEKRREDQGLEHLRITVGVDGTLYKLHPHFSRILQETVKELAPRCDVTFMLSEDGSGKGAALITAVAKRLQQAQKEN
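Material: in-house human HKDC1 enzyme, G6PDH and diaphorase coupling enzymes | Quantity: HKDC1 at 5 µg/mL final | Medium: Tris buffer at pH 8.0 containing MgCl2 | Compound dosing: 20 µM single dose | Schedule: 90 min reaction at room temperature, dark | Measured by: Resorufin fluorescence, 525/613 nm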
* hit, by the source's call. Not all results are given here.

SMILES | HKDC1 act
Cc1cc(C)c2c(=N)c3ccccc3n(CCCCCCCCn3c4ccccc4c(=N)c4c(C)cc(C)nc43)c2n1 | 74.2
COc1ccc(-c2cc3ccccc3[nH]2)cc1 | 38.5
Cn1nccc1C(=O)N1CCN(c2cccc(Cl)c2)CC1 | 38.7
COC(=O)c1ccc(NC(=O)CSc2n[nH]c(-c3ccncc3)n2)cc1 | 36.3
CC(=NNC(=S)Nc1cccc(Cl)c1)c1ccccn1 | -46.4*
Cc1cc2cc(CN(Cc3cccs3)S(=O)(=O)c3ccc4c(c3)OCCO4)c(=O)[nH]c2cc1C | -47.0*
COc1ccc2c(c1)C(=NNC(=O)c1ccccn1)c1cc(OC)ccc1-2 | 42.4
O/C=c1\ccc2cccc3nc(C(F)(F)F)nc1c23 | 40.4
O=C1OC(c2ccccc2)=N/C1=C/c1cccc(OC(=O)c2cccs2)c1 | 39.4
O=C(CN1C(=O)/C(=C2/SC(=S)N(CCS(=O)(=O)O)C2=O)c2ccccc21)Nc1cccc(C(F)(F)F)c1 | 36.2
COC(=O)CCC(=O)OC1(C)C(=O)C2=COC(c3ccc(OC)cc3)=CC2=C(Br)C1=O (centres undefined) | 36.7
CC(C)C(=O)N(c1cc2sc(=O)oc2c2ccccc12)S(=O)(=O)c1cccs1 | 45.0
Cc1cc(C)c(S(=O)(=O)/N=C2\C=C(Nc3ccc(C(=O)O)cc3)C(=O)c3ccccc32)c(C)c1 | 40.7
N=C1N(c2ccccc2)C(=S)C(=Nc2ccccc2)N1c1ccccc1 | -77.4*
O=S(=O)(NC1c2cccc3cccc(c23)C1N1CCNCC1)c1ccccc1 (centres undefined) | -55.8*
CC(=NNc1nc2ccccc2o1)c1cc2ccccc2cn1 | -47.7*
S=C(NCc1ccccn1)NN=Cc1ccccn1 | -44.1*
Cc1cc(C)c2c(=O)[nH]cnc2n1 | 64.4
O=C(Nc1ccc(N2CCCC2)cc1)c1cccc(-c2cc3ccccc3oc2=O)c1 | -40.2*
O=C(CSc1nc(-c2ccc(F)cc2)nc2c1Cc1ccccc1O2)Nc1ccc(C(=O)O)cc1 | 44.0
O=C(CNC(=O)c1ccc2c(c1)OCCO2)N/N=C/c1ccc(O)cc1O | -50.6*
CC1(C)Cc2ccccc2C2=NNC(=O)C2=N1 | 53.0
CC1C/C(=C\c2cccnc2)C(=O)/C(=C/c2cccnc2)C1 (centres undefined) | 40.1
CCN(CC)CCNc1cc(C)nc2c1C(=O)C(=O)C=C2N1CCCCC1 | 45.2
C=CC(=O)N1C/C(=C/c2ccc(F)cc2)C(=O)/C(=C\c2ccc(F)cc2)C1 | 36.0
SMILES | HKDC1 act
O=C(/C=C/c1cccc(Cl)c1)c1ccc([N+](=O)[O-])o1 | 60.5
CCCN(CCC)C(=S)NC(=O)c1ccc(-c2ccccc2)cc1 | -47.6*
O=C(CCCCC(=O)Sc1ccccc1)Sc1ccccc1 | 38.7
Cc1ccc(S(=O)(=O)N(C(=O)c2ccncc2)c2ccc(OC(=O)c3ccncc3)c3ccccc23)c(C)c1 | 38.2
COc1ncnc2c1oc1nc(C(C)C)c3c(c12)CC(C)(C)OC3 | 53.1
O=C1C=C(N2CCCCC2)c2ccccc2C1=O | 80.6
Cn1c2ccccc2c(=O)c2c(=O)n(-c3ccccc3)c(C3CCCCC3)nc21 | 43.3
COc1ccc(N=C2C(=S)N(c3ccc(OC)cc3)C(=NS(=O)(=O)c3ccccc3)N2c2ccccc2)cc1 | -68.5*
N#CC1(NC(=O)COC(=O)c2cc(O)c3ccccc3c2O)CCCCC1 | 49.7
Cc1cc(SCC(=O)N/N=C/c2ccc(O)c(O)c2O)c(C)cc1Br | 44.5
CC(C)c1nc2oc3c(NCc4ccccn4)ncnc3c2c2c1COC(C)(C)C2 | 35.3
Cc1ccc(-n2c3nc(=O)[nH]c(=O)c-3cc3cc([N+](=O)[O-])ccc32)cc1 | 49.4
Cc1ccccc1S(=O)(=O)c1c(C)cc(C)n(CC(C)C)c1=O | 71.5
CCOC(=O)c1ccc(NC(=O)CSc2n[nH]c(-c3ccncc3)n2)cc1 | 39.6
Cc1ccc(Cl)cc1NC1=C/C(=N\S(=O)(=O)c2cccs2)c2ccccc2C1=O | 36.0
CC(=NNC(=O)c1ccncc1)c1ccc(O)cc1O | -40.2*
COc1ccc(C2=CC3=C(Br)C(=O)C(C)(OC(=O)C4CCCC4)C(=O)C3=CO2)cc1 (centres undefined) | 52.8
COc1ccc2[nH]c3c4c(ccc3c2c1)C(=O)C=CC4=O | 51.1
O=c1oc2c(O)c(O)cc3c(=O)oc4c(O)c(O)cc1c4c23 | 54.0
Cc1cc(C)n(CCC(=O)N/N=C/c2ccc(O)cc2O)n1 | -42.3*
Cc1cc(C2=NNC(=Nc3ccc(S(=O)(=O)N4CCOCC4)cc3)SC2)c(C)n1C | -72.5*
O=C(CSc1n[nH]c(-c2ccccc2)n1)Nc1ncc(Br)cc1Br | 47.7
Cc1cc(C)n(-c2ccc(NC(=O)C3CCN(Cc4cc(C)c(C)o4)CC3)cc2)n1 | 41.0
CC(=O)NC1C(=O)N(CCN2CCOCC2)c2ccc(Cl)cc21 (centres undefined) | 82.4
N#CC(C#N)=c1ccc2c(c1)N1C3=C(CCCC3)CC3CCCCC31N=2 (centres undefined) | 38.8
SMILES | HKDC1 act
O=C(NCc1ccncc1)C(=O)N/N=C/c1ccc(OCc2ccccc2)cc1 | -58.4*
CC(=NNC(=S)SCc1ccccc1)c1ccccn1 | -46.5*
CCc1ccc(S(=O)(=O)/N=C2\C=C(Nc3cccc(C(=O)O)c3)C(=O)c3ccccc32)cc1 | 52.7
CC1=NNC(=O)/C1=C\c1cn(-c2ccccc2)nc1-c1ccc(Cl)cc1 | 37.2
O=C(O)c1ccc2ncsc2c1 | 40.7
O=S(=O)(/N=C/c1c(O)ccc2ccccc12)c1ccccc1 | 44.2
CC(NC(=O)c1sc2cc([N+](=O)[O-])ccc2c1Cl)C(C)(C)C (centres undefined) | -76.1*
Cc1nc([N+](=O)[O-])c(Br)n1CC(=O)c1ccc2ccccc2c1 | 45.7
O=C(CCNC(=O)c1ccc([N+](=O)[O-])cc1)NCCC1=CCCCC1 | 35.0
COc1ccc(-c2[nH]c(-c3ccc(SC)cc3)nc2SCC(=O)Nc2nccs2)cc1 | -54.3*
O=C(CNC(=O)c1ccncc1)N/N=C/c1ccc(O)cc1O | -40.6*
Cc1cc2cc(CCNC(=O)c3ccc(S(=O)(=O)N4CCCC4)cc3)c(=O)[nH]c2cc1C | 41.4
Cc1ccc(C(=O)/C=C/c2cc(Br)cc(Br)c2O)o1 | 35.7
COc1ccc(CN2C=C3C(=O)C(C)(OC(=O)C4CCCC4)C(=O)C=C3C=C2c2ccsc2)cc1 (centres undefined) | 35.4
Cc1ccc2c(c1C)-c1c(ccc(C)c1C)C(=O)C2=O | 38.0
CC(=O)C1=C(c2ccccc2)N(C(C)=O)n2c(C)nnc2S1 | -314.6*
CCCC(=O)NC1=C(Cl)C(=O)c2ccccc2C1=O | 59.9
CCOP(=O)(c1ccc(N(C)C)cc1)C(O)c1ccc(OC)cc1 (centres undefined) | 56.4
CCOC(=O)C1=C(Cc2ccc(OC)cc2)C(=O)c2ccccc2C1=O | 71.4
O=S(=O)(NC1c2cccc3cccc(c23)C1N1CCN(CCO)CC1)c1ccccc1 (centres undefined) | -66.1*
N#C/C(=C(/O)CCl)c1nc2c(s1)CCc1ccccc1-2 | 43.5
O=C1NC(=S)S/C1=C\c1ccc(SCc2ccco2)o1 | 50.6
CC(C)Nc1nnc(SCC(=O)Nc2ccc3c(c2)C(=O)c2ccccc2C3=O)s1 | 43.1
COc1cc(-c2ccc(Nc3ccccc3C(=O)O)c(OC)c2)ccc1Nc1ccccc1C(=O)O | 42.3
N=C1/C(=C\c2ccc(-c3ccc(C(=O)O)cc3)o2)C(=O)N=C2SC=C(c3ccccc3)N12 | 39.8
O=C1C=CC(=O)C(CNc2ccc(C(=O)OCc3ccccc3)cc2)=C1 | 46.7
